A word on the Kd: it is the equilibrium constant for the complex coming apart. The term IC50 denotes the concentration that gives 50% inhibition. For orientation: inhibition means the share of the control response that was lost under treatment.

The target of data set [1] is T1, Serine/threonine-protein kinase PknG (Mycobacterium tuberculosis, UniProt P9WI73). As to the kind of experiment: Binding affinity to full length Mycobacterium tuberculosis protein kinase G expressed in Escherichia coli BL21 assessed as dissociation constant at 21 degreeC by fluorescence spectroscopy based.
T1 sequence (P9WI73 whole entry): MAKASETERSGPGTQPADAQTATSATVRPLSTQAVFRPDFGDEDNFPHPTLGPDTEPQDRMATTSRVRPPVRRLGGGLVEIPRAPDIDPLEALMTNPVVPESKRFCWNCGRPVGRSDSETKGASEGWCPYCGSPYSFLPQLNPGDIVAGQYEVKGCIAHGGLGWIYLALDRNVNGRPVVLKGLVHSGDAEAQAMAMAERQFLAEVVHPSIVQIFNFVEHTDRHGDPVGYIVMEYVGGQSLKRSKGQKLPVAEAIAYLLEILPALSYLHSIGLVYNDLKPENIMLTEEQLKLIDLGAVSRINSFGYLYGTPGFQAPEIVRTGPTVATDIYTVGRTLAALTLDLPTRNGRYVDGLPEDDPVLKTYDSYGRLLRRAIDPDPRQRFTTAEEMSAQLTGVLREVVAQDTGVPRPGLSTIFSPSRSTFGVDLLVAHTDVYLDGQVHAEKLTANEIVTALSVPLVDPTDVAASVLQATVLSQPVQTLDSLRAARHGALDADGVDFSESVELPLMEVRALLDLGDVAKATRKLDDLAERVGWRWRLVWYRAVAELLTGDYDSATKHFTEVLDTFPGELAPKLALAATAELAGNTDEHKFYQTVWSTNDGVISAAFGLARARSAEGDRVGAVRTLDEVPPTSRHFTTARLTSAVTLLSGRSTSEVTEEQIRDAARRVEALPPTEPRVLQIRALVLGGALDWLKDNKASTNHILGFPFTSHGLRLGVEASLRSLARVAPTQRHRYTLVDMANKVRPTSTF
The test system of data set [2] is Mycobacterium tuberculosis. As to the kind of experiment: Antimycobacterial activity against Mycobacterium tuberculosis H37Rv infected in human THP-1 cells assessed as reduction in intracellular survival at 1 to 10 uM measured after 24 to 48 hrs. It is filed as functional, organism-based. The note with it: dose 1-10 µM, time 24-48 hrs. The method in brief:
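THP-1 monocytes were differentiated with 10 ng/mL PMA for 48 h and infected with Mtb H37Rv (MOI 10) for 2 h. Cells were washed and cultured without penicillin–streptomycin with compound at 1 and 10 μM for 24 and 48 h. Lysis was in 0.05% Triton X-100; serial dilutions were plated in quadruplicate on 7H10 OADC. CFU were counted after 3 weeks. Welch's ANOVA with Dunnett T3.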

Data set [3] deals with T1, Serine/threonine-protein kinase PknG. Briefly: Inhibition of full length Mycobacterium tuberculosis protein kinase G using His-tagged GarA as substrate in presence of [gamma32P] ATP measured after 12 to 24 hrs by radiometric kinase assay.
The test system of another data set is THP-1. As to the kind of experiment: Cytotoxicity against human THP1 cells assessed as reduction in cell viability at 1 to 10 uM measured for 3 to 48 hrs by trypan blue assay. The data set is classed as toxicity, cell-based. The note with it: thp-1, 10 µM, dose lower 1 µM, time lower 3 hrs, dose upper 10 µM, time upper 48 hrs. The method in brief:
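PMA-differentiated THP-1 macrophages were exposed to compound at 1 and 10 μM for 3, 5, 24 and 48 h. Viability was scored by trypan blue exclusion, in triplicate, as percent of untreated control cells.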

Data set [4] concerns the target Serine/threonine-protein kinase PknG (Mycobacterium tuberculosis) (UniProt P9WI73). As to the kind of experiment: Inhibition of full length Mycobacterium tuberculosis protein kinase G at 40 uM using GarA as substrate in presence of ATP relative to control. The method in brief:
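End-point assay with full-length PknG 1 μM, GarA 25 μM and ATP 2 μM, in 25 mM Tris-HCl pH 7.4, 2 mM MnCl2 and 1–2% DMSO. Reactions ran 60 min at 37 °C, after which remaining ATP was read by Kinase-Glo Plus luminescence. Inhibition was referenced to no-compound (DMSO) and no-GarA controls. Duplicates.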

Calls of active or inactive are those of the source. No cut-off for these calls is given here.

Chain of Serine/threonine-protein kinase PknG (Mycobacterium tuberculosis) (P9WI73 whole entry): as above

Take `NC(=O)c1c(N)c(C(=O)c2ccccc2)n2ccccc12`: the dissociation constant (Kd) in data set [1] stood at 1800 nM.

Take `NC(=O)c1c(NC(=O)C2CC2)sc2c1CCCC2`: the result in data set [2] was Active. Moreover, the half-inhibitory concentration (IC50) in data set [3] came out at 900 nM. On to `NC(=O)c1c(N)c(C(=O)c2ccc(Br)cc2)n2ccccc12`, for which, in data set [1], the Kd is 1300 nM. Consider `NC(=O)c1c(N)c(C(=O)c2ccc(F)cc2)n2ccccc12`, for which the outcome in data set [2] was Active. For the same compound, in the data set with THP-1, the Activity result is reported as “Non-Toxic”. On to `CS(=O)(=O)Nc1ccc(-c2cc(-c3ccccc3)cc(C(N)=O)c2N)cc1`, for which the inhibition in data set [4] came out at 50%. With `NC(=O)c1c(NC(=O)NCC2CCCO2)sc2c1CCCC2` (configuration not stated), in data set [2], the outcome was Active. In the case of `CCN1CCCC1CNC(=O)Nc1sc2c(c1C(N)=O)CCCC2` (configuration not stated), the outcome in data set [2] was Active. Turning to `CCOc1ccc(C(=O)c2c(N)c(C(N)=O)c3ccccn23)cc1`, the Kd in data set [1] stood at 13000 nM.

In the case of `CC(C)c1ccc(C(=O)c2c(N)c(C(N)=O)c3ccccn23)cc1`, the result in data set [2] was Active. The Activity entry in the data set on THP-1 is reported as “Non-Toxic”.

The values above are taken from ChEMBL document CHEMBL5143719, “Cosolvent Sites-Based Discovery of Mycobacterium Tuberculosis Protein Kinase G Inhibitors” (J Med Chem, 2022).
